Calls of active or inactive are those of the source. Starred links: 1 amine or outer side, 2 acyl side, 3 side chain; linkers in the order of their positions; H or OH if unused. Positions of bridges follow the written chain, without caps; N, C: chain ends. Non-standard residues stand in square brackets, D forms with d. Residues, ends and D or L forms follow the SMILES beside them. *: point of attachment. X3 = CC(=O)N[C@H]1[C@@H](O[C@H](C)[C@H](NO[*:2])C(=O)[*:1])O[C@H](CO)[C@H](O)[C@@H]1O[C@@H]1O[C@H](CO)[C@H](O)[C@H](O)[C@H]1O; X1 = CC(=O)N[C@@H]1[C@@H](O[C@@H]2O[C@H](CO)[C@H](O)[C@H](O)[C@H]2O)[C@@H](O)[C@@H](CO)O[C@@H]1*; X2 = CC1(C)OC[C@@H](C(=O)[*:2])N1[*:1]; NMeA = CN[C@@H](C)C(=O)O
System: Epithelial cell
Assay: Antiproliferative activity against human bladder epithelial cells assessed as inhibition of [3H]thymidine incorporation at <25 uM after 48 hrs relative to as-APF
Assay type: functional, cell-based
Outline: (§1)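 Primary normal human bladder epithelial cells, explanted from cystoscopy biopsies, plated at 1.5 × 10⁴ cells/well in MEM with 10% heat-inactivated FBS. Congeners dissolved in acetonitrile/water (1:1), added in serum-free MEM in 10-fold dilutions up to the 25 µM assay cutoff. Incubated 48 h at 37 °C, 5% CO₂. ³H-thymidine uptake counted on filters. Activity expressed relative to the standard control run on each plate. Triplicates, at least two runs, ANOVA.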

SMILES | Activity
CC(=O)N[C@H]1[C@@H](O[C@H](C)[C@H](N)C(=O)N[C@H](C(=O)N2CCC[C@@H]2C(=O)N[C@@H](C)C(=O)N[C@@H](C)C(=O)N[C@H](C(=O)N[C@H](C(=O)N[C@H](C(=O)N[C@@H](C)C(=O)O)C(C)C)C(C)C)C(C)C)C(C)C)O[C@H](CO)[C@H](O)[C@@H]1O[C@@H]1O[C@H](CO)[C@H](O)[C@H](O)[C@H]1O | inactive
CC(=O)N[C@H]1[C@@H](O[C@H](C)[C@H](N)C(=O)N[C@H](C(=O)N2CCC[C@H]2C(=O)NCCCCCCCCCCCC(=O)O)C(C)C)O[C@H](CO)[C@H](O)[C@@H]1O[C@@H]1O[C@H](CO)[C@H](O)[C@H](O)[C@H]1O | inactive
CC(=O)N[C@H]1[C@@H](O[C@H](C)[C@H](N)C(=O)N[C@H](C(=O)N2CCC[C@H]2C(=O)N[C@@H](C)C(=O)N[C@@H](C)C(=O)N[C@H](C(=O)N[C@@H](C(=O)N[C@H](C(=O)N[C@@H](C)C(=O)O)C(C)C)C(C)C)C(C)C)C(C)C)O[C@H](CO)[C@H](O)[C@@H]1O[C@@H]1O[C@H](CO)[C@H](O)[C@H](O)[C@H]1O | inactive
CC(=O)N[C@H]1[C@@H](O[C@H](C)[C@H](N)C(=O)N[C@@H](CC(C)C)C(=O)N2CCC[C@H]2C(=O)N[C@@H](C)C(=O)N[C@@H](C)C(=O)N[C@H](C(=O)N[C@H](C(=O)N[C@H](C(=O)N[C@@H](C)C(=O)O)C(C)C)C(C)C)C(C)C)O[C@H](CO)[C@H](O)[C@@H]1O[C@@H]1O[C@H](CO)[C@H](O)[C@H](O)[C@H]1O (H-T(X1)LPAAVVVA-OH) | inactive
CC(=O)N[C@H]1[C@@H](O[C@H](C)[C@H](N)C(=O)N[C@H](C(=O)N2CCC[C@H]2C(=O)N[C@@H](C)C(=O)N[C@@H](C)C(=O)O)C(C)C)O[C@H](CO)[C@H](O)[C@@H]1O[C@@H]1O[C@H](CO)[C@H](O)[C@H](O)[C@H]1O (H-T(X1)VPAA-OH) | inactive
CC[C@H](C)[C@H](NC(=O)[C@H](C)NC(=O)[C@H](C)NC(=O)[C@@H]1CCCN1C(=O)[C@@H](NC(=O)[C@@H](N)[C@@H](C)O[C@H]1O[C@H](CO)[C@H](O)[C@H](O[C@@H]2O[C@H](CO)[C@H](O)[C@H](O)[C@H]2O)[C@H]1NC(C)=O)C(C)C)C(=O)N[C@H](C(=O)N[C@H](C(=O)N[C@@H](C)C(=O)O)[C@@H](C)CC)C(C)C (H-T(X1)VPAAIVIA-OH) | inactive
CC(=O)N[C@H]1[C@@H](O[C@H](C)[C@H](N)C(=O)N[C@H](C(=O)N2CCC[C@H]2C(=O)N[C@@H](C)C(=O)N[C@@H](C)C(=O)N[C@H](C(=O)N[C@H](C(=O)O)C(C)C)C(C)C)C(C)C)O[C@H](CO)[C@H](O)[C@@H]1O[C@@H]1O[C@H](CO)[C@H](O)[C@H](O)[C@H]1O (H-T(X1)VPAAVV-OH) | inactive
CC(=O)N[C@H]1[C@@H](O[C@H](C)[C@H](N)C(=O)N[C@H](C(=O)N2CCC[C@H]2C(=O)N[C@@H](C)C(=O)N[C@@H](C)C(=O)N[C@H](C(=O)N[C@H](C(=O)N[C@@H](C)C(=O)N[C@H](C(=O)O)C(C)C)C(C)C)C(C)C)C(C)C)O[C@H](CO)[C@H](O)[C@@H]1O[C@@H]1O[C@H](CO)[C@H](O)[C@H](O)[C@H]1O (H-T(X1)VPAAVVAV-OH) | inactive
CC(=O)N[C@H]1[C@@H](O[C@H](C)[C@H](N)C(=O)N[C@H](C(=O)N2CCC[C@H]2C(=O)N[C@@H](C)C(=O)N[C@@H](C)C(=O)N[C@H](C(=O)N[C@H](C(=O)N[C@H](C(=O)N[C@@H](C)C(=O)N[C@@H](CCC(=O)O)C(=O)O)C(C)C)C(C)C)C(C)C)C(C)C)O[C@H](CO)[C@H](O)[C@@H]1O[C@@H]1O[C@H](CO)[C@H](O)[C@H](O)[C@H]1O (H-T(X1)VPAAVVVAE-OH) | inactive
CC(=O)N[C@H]1[C@@H](O[C@H](C)[C@H](N)C(=O)N[C@H](C(=O)N2CCC[C@H]2C(=O)N[C@@H](C)C(=O)N[C@@H](C)C(=O)N[C@H](C(=O)N[C@H](C(=O)N[C@H](C(=O)N[C@@H](C)C(=O)N[C@@H](CCCCN)C(=O)O)C(C)C)C(C)C)C(C)C)C(C)C)O[C@H](CO)[C@H](O)[C@@H]1O[C@@H]1O[C@H](CO)[C@H](O)[C@H](O)[C@H]1O (H-T(X1)VPAAVVVAK-OH) | inactive
CC(=O)N[C@H]1[C@@H](O[C@H](C)[C@H](N)C(=O)N[C@H](C(=O)N2CCC[C@H]2C(=O)N[C@@H](C)C(=O)NCC(=O)N[C@H](C(=O)N[C@H](C(=O)N[C@H](C(=O)NCC(=O)O)C(C)C)C(C)C)C(C)C)C(C)C)O[C@H](CO)[C@H](O)[C@@H]1O[C@@H]1O[C@H](CO)[C@H](O)[C@H](O)[C@H]1O (H-T(X1)VPAGVVVG-OH) | inactive
CC(=O)N[C@H]1[C@@H](O[C@H](C)[C@H](N)C(=O)N[C@H](C(=O)N2[C@H](C(=O)N[C@@H](C)C(=O)N[C@@H](C)C(=O)N[C@H](C(=O)N[C@H](C(=O)N[C@H](C(=O)N[C@@H](C)C(=O)O)C(C)C)C(C)C)C(C)C)COC2(C)C)C(C)C)O[C@H](CO)[C@H](O)[C@@H]1O[C@@H]1O[C@H](CO)[C@H](O)[C@H](O)[C@H]1O (H-T(X1)V[X2]AAVVVA-OH) | inactive
CC(=O)N[C@H]1[C@@H](O[C@H](C)[C@H](N)C(=O)N[C@@H](Cc2ccc(O)cc2)C(=O)N2CCC[C@H]2C(=O)N[C@@H](C)C(=O)N[C@@H](C)C(=O)N[C@H](C(=O)N[C@H](C(=O)N[C@H](C(=O)N[C@@H](C)C(=O)O)C(C)C)C(C)C)C(C)C)O[C@H](CO)[C@H](O)[C@@H]1O[C@@H]1O[C@H](CO)[C@H](O)[C@H](O)[C@H]1O (H-T(X1)YPAAVVVA-OH) | inactive
CC(=O)N[C@H]1[C@@H](O[C@H](C)[C@@H]2NOC(=O)[C@H](C)NC(=O)[C@H](C(C)C)NC(=O)[C@H](C(C)C)NC(=O)[C@H](C(C)C)NC(=O)[C@H](C)NC(=O)[C@H](C)NC(=O)[C@@H]3CCCN3C(=O)[C@H](C(C)C)NC2=O)O[C@H](CO)[C@H](O)[C@@H]1O[C@@H]1O[C@H](CO)[C@H](O)[C@H](O)[C@H]1O (VPAAVVVA; linker N-C via X3) | inactive

System: not listed separately
Assay: Antiproliferative activity against human bladder epithelial cells assessed as inhibition of [3H]thymidine incorporation after 48 hrs relative to as-APF
Assay type: functional, Epithelial cell
Parameters: scale not given: the % may be the effect or the level left
Outline: as §1

SMILES | Activity
CC(=O)N[C@H]1[C@@H](OC[C@H](N)C(=O)N[C@@H](CC(C)C)C(=O)N2CCC[C@H]2C(=O)N[C@@H](C)C(=O)N[C@@H](C)C(=O)N[C@H](C(=O)N[C@H](C(=O)N[C@H](C(=O)N[C@@H](C)C(=O)O)C(C)C)C(C)C)C(C)C)O[C@H](CO)[C@H](O)[C@@H]1O[C@@H]1O[C@H](CO)[C@H](O)[C@H](O)[C@H]1O (H-S(X1)LPAAVVVA-OH) | 1%
CC(=O)N[C@H]1[C@@H](OC[C@H](N)C(=O)N[C@H](C(=O)N2CCC[C@H]2C(=O)N[C@@H](C)C(=O)N[C@@H](C)C(=O)N[C@H](C(=O)N[C@H](C(=O)N[C@H](C(=O)N[C@@H](C)C(=O)O)C(C)C)C(C)C)C(C)C)C(C)C)O[C@H](CO)[C@H](O)[C@@H]1O[C@@H]1O[C@H](CO)[C@H](O)[C@H](O)[C@H]1O (H-S(X1)VPAAVVVA-OH) | 0.01%
CC(=O)N[C@H]1[C@@H](O[C@H](C)[C@H](N)C(=O)N[C@H](C(=O)N[C@@H](C)C(=O)N[C@@H](C)C(=O)N[C@@H](C)C(=O)N[C@H](C(=O)N[C@H](C(=O)N[C@H](C(=O)N[C@@H](C)C(=O)O)C(C)C)C(C)C)C(C)C)C(C)C)O[C@H](CO)[C@H](O)[C@@H]1O[C@@H]1O[C@H](CO)[C@H](O)[C@H](O)[C@H]1O (H-T(X1)VAAAVVVA-OH) | 0.3%
CC(=O)N[C@H]1[C@@H](O[C@H](C)[C@H](N)C(=O)N[C@H](C(=O)N2CCC[C@H]2C(=O)N[C@@H](C)C(=O)N[C@@H](C)C(=O)N[C@@H](C)C(=O)N[C@@H](C)C(=O)N[C@@H](C)C(=O)N[C@@H](C)C(=O)O)C(C)C)O[C@H](CO)[C@H](O)[C@@H]1O[C@@H]1O[C@H](CO)[C@H](O)[C@H](O)[C@H]1O (H-T(X1)VPAAAAAA-OH) | 1%
CC(=O)N[C@H]1[C@@H](O[C@H](C)[C@H](N)C(=O)N[C@H](C(=O)N2CCC[C@H]2C(=O)N[C@@H](C)C(=O)N[C@@H](C)C(=O)N[C@H](C(=O)N[C@H](C(=O)N[C@H](C(=O)O)C(C)C)C(C)C)C(C)C)C(C)C)O[C@H](CO)[C@H](O)[C@@H]1O[C@@H]1O[C@H](CO)[C@H](O)[C@H](O)[C@H]1O (H-T(X1)VPAAVVV-OH) | 100%
CC(=O)N[C@H]1[C@@H](O[C@H](C)[C@H](N)C(=O)N[C@H](C(=O)N2CCC[C@H]2C(=O)N[C@@H](C)C(=O)N[C@@H](C)C(=O)N[C@H](C(=O)N[C@H](C(=O)N[C@H](C(=O)N[C@@H](C)C(=O)N[C@@H](CS)C(=O)O)C(C)C)C(C)C)C(C)C)C(C)C)O[C@H](CO)[C@H](O)[C@@H]1O[C@@H]1O[C@H](CO)[C@H](O)[C@H](O)[C@H]1O (H-T(X1)VPAAVVVAC-OH) | 1%
CC(=O)N[C@H]1[C@@H](O[C@H](C)[C@H](N)C(=O)N[C@H](C(=O)N2CCC[C@H]2C(=O)N[C@@H](C)C(=O)N[C@@H](C)C(=O)N[C@H](C(=O)N[C@H](C(=O)N[C@H](C(=O)N[C@@H](CC(C)C)C(=O)O)C(C)C)C(C)C)C(C)C)C(C)C)O[C@H](CO)[C@H](O)[C@@H]1O[C@@H]1O[C@H](CO)[C@H](O)[C@H](O)[C@H]1O (H-T(X1)VPAAVVVL-OH) | 0.01%
CC(=O)N[C@H]1[C@@H](O[C@H](C)[C@H](N)C(=O)N[C@H](C(=O)N2CCC[C@H]2C(=O)N[C@@H](C)C(=O)N[C@@H](CO)C(=O)N[C@H](C(=O)N[C@H](C(=O)N[C@H](C(=O)N[C@@H](CO)C(=O)O)C(C)C)C(C)C)C(C)C)C(C)C)O[C@H](CO)[C@H](O)[C@@H]1O[C@@H]1O[C@H](CO)[C@H](O)[C@H](O)[C@H]1O (H-T(X1)VPASVVVS-OH) | 0.2%
CC(=O)N[C@H]1[C@@H](O[C@H](C)[C@H](N)C(=O)N[C@H](C(=O)N(C)[C@@H](C)C(=O)N[C@@H](C)C(=O)N[C@@H](C)C(=O)N[C@H](C(=O)N[C@H](C(=O)N[C@H](C(=O)N[C@@H](C)C(=O)O)C(C)C)C(C)C)C(C)C)C(C)C)O[C@H](CO)[C@H](O)[C@@H]1O[C@@H]1O[C@H](CO)[C@H](O)[C@H](O)[C@H]1O (H-T(X1)V[NMeA]AAVVVA-OH) | 0.05%
